pIC50, pKd: −log10 of the molar value. Activity calls are given as the source filed them. No cut-off for these calls is given here.
Experiments:
[1] = molecular target: T1, 1-deoxy-D-xylulose 5-phosphate reductoisomerase (Mycobacterium tuberculosis, UniProt P9WNS1); assay: Inhibition of Mycobacterium tuberculosis DXR using DXP as substrate measured every 5 secs for 250 secs in presence of NADPH
T1 sequence (P9WNS1 whole entry): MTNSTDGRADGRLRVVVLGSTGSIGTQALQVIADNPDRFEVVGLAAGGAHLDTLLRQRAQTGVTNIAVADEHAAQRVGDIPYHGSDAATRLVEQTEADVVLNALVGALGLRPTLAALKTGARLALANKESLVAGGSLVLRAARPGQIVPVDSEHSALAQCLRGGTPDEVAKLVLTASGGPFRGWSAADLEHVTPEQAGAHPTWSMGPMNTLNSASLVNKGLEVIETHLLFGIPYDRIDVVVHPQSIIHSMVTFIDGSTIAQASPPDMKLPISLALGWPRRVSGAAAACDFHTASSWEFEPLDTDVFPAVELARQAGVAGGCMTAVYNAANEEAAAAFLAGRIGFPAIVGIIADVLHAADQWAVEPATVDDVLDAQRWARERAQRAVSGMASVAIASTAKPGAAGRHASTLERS
Summary of the method: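 MtDXR activity assay run with NADPH cofactor at 200 μM; IC50 taken from inhibition of enzyme activity.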

[2] = molecular target: T1, 1-deoxy-D-xylulose 5-phosphate reductoisomerase; assay: Binding affinity to Mycobacterium tuberculosis DXR assessed as dissociation constant by spectrofluorimetric analysis in presence of NADPH and MnCl2
Summary of the method: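 Purified MtDXR; binding followed by direct fluorescence from changes in the environment of the protein's six tryptophan residues.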

Plasmodium falciparum = assay: Antimalarial activity against Plasmodium falciparum 3D7 assessed as parasite growth inhibition after 18 hrs by SYBR Green-1 staining-based fluorescence assay; format: functional, organism-based; conditions: 3D7, 18 h
[3] = molecular target: T2, 1-deoxy-D-xylulose 5-phosphate reductoisomerase (Mycobacterium tuberculosis) (UniProt P9WNS1); assay: Inhibition of Mycobacterium tuberculosis DXR using DXP as substrate at 100 uM measured every 5 secs for 250 secs in presence of NADPH relative to control
T2 sequence (whole entry): T1 sequence (P9WNS1 whole entry)

[4] = system: Mycobacterium tuberculosis; assay: Antibacterial activity against Mycobacterium tuberculosis H37Rv assessed as growth inhibition by Alamar blue assay; format: functional, organism-based
[5] = Inhibition of Escherichia coli DXR using DXP as substrate measured every 5 secs for 250 secs in presence of NADPH
[6] = Inhibition of Plasmodium falciparum DXR using DXP as substrate measured every 5 secs for 250 secs in presence of NADPH

SMILES | pIC50 [1] | pKd [2] | pIC50 (Plasmodium falciparum) | inhibition [3] [%] | growth inhibition (GI) [4] | pIC50 [5] | pIC50 [6]
O=C(c1ccc2ccccc2c1)N(O)CCCP(=O)(O)O | 5.70 | – | – | – | – | – | –
O=CN(O)CCC(c1ccc(Cl)c(Cl)c1)P(=O)(O)O (stereo not given) | – | 6.92 | – | – | – | – | –
O=C(c1ccccc1Cn1cncn1)N(O)CCC(c1ccc(Cl)c(Cl)c1)P(=O)(O)O (stereo not given) | 4.89 | 7.40 | < 5.00 | 70 | inactive | – | –
O=C(NCC(=O)N(O)CCCP(=O)(O)O)C1CC1 | < 3.70 | – | – | – | – | 5.15 | 5.48
Cc1ccccc1C(=O)N(O)CCC(c1ccc(Cl)c(Cl)c1)P(=O)(O)O (stereo not given) | 6.08 | – | < 5.00 | 95 | inactive | – | –
CC(=O)N(O)CCCP(=O)(O)O [FR-900098] | – | – | – | – | – | 7.29 | 7.74
O=C(c1ccco1)N(O)CCCP(=O)(O)O | 4.31 | – | – | – | – | – | –
O=C(c1cccnc1)N(O)CCCP(=O)(O)O | 5.80 | – | – | – | – | – | –
NC(=O)c1cncc(C(=O)N(O)CCCP(=O)(O)O)c1 | 5.44 | – | – | – | – | – | –
O=C(CCCOc1ccccc1)NCC(=O)N(O)CCCP(=O)(O)O | < 3.70 | – | – | – | – | 6.00 | 6.40
O=C(c1ccccc1Cc1cccs1)N(O)CCC(c1ccc(Cl)c(Cl)c1)P(=O)(O)O (stereo not given) | 5.15 | – | < 5.00 | 90 | inactive | – | –
CCC(=O)N(O)CCCP(=O)(O)O | 4.57 | – | – | – | – | – | –
O=C(Cc1ccccc1)N(O)CCCP(=O)(O)O | 4.17 | 6.49 | – | – | – | 4.89 | –
C[C@@H]1CC[C@H]2[C@@H](C)C(=O)O[C@@H]3O[C@@]4(C)CC[C@@H]1[C@]32OO4 [ARTEMISININ] | – | – | 8.30 | – | – | – | –
O=C(c1ccccc1OC(F)(F)F)N(O)CCC(c1ccc(Cl)c(Cl)c1)P(=O)(O)O (stereo not given) | 5.10 | 7.05 | < 5.00 | 90 | inactive | – | –
O=C(c1ccc(Cn2cncn2)cc1)N(O)CCC(c1ccc(Cl)c(Cl)c1)P(=O)(O)O (stereo not given) | 5.92 | 6.70 | 6.72 | 80 | inactive | – | –
CC(=O)Oc1cccc(C(=O)N(O)CCC(c2ccc(Cl)c(Cl)c2)P(=O)(O)O)c1 (stereo not given) | < 4.00 | – | 5.41 | 30 | inactive | – | –
O=C(c1cccc(Cn2cncn2)c1)N(O)CCC(c1ccc(Cl)c(Cl)c1)P(=O)(O)O (stereo not given) | 6.85 | 6.77 | 6.41 | 90 | inactive | – | –
O=C(c1ccccc1)N(O)CCC(c1ccc(Cl)c(Cl)c1)P(=O)(O)O (stereo not given) | 6.49 | 6.68 | 7.40 | 100 | inactive | – | –
O=C(c1ccccc1C(F)(F)F)N(O)CCC(c1ccc(Cl)c(Cl)c1)P(=O)(O)O (stereo not given) | 5.05 | – | – | 70 | inactive | – | –
O=CN(O)CCCP(=O)(O)O [FOSMIDOMYCIN] | – | – | – | – | – | 7.30 | 7.49
O=C(c1ccccc1-c1ccccc1)N(O)CCC(c1ccc(Cl)c(Cl)c1)P(=O)(O)O (stereo not given) | 4.68 | – | < 5.00 | 60 | inactive | – | –
O=C(c1ccccc1Nc1cccc(C(F)(F)F)c1)N(O)CCC(c1ccc(Cl)c(Cl)c1)P(=O)(O)O (stereo not given) | 4.72 | 7.05 | < 5.00 | 80 | inactive | – | –
O=C(C1CC1)N(O)CCCP(=O)(O)O | 3.81 | – | – | – | – | 5.35 | –
O=C(c1ccccc1)N(O)CCCP(=O)(O)O | 5.70 | – | – | – | – | 6.89 | 7.21
CC(=O)N(O)CCC(c1ccc(Cl)c(Cl)c1)P(=O)(O)O (stereo not given) | – | 6.44 | – | – | – | – | –

— ChEMBL document CHEMBL2407016 (J Med Chem, 2013)
